Reference: ChEMBL document CHEMBL4266059, “Synthesis of Cyanoenone-Modified Diterpenoid Analogs as Novel Bmi-1-Mediated Antitumor Agents” (ACS Med Chem Lett, 2018)
The source made the active and inactive calls. No cut-off for these calls is given here.

Legend:
HCT-116 [1] = experiment: Effect on total H2A protein expression in human HCT116 cells at 0.5 to 4 uM after 8 hrs by Western blot analysis; assay type: functional, cell-based
Method in brief: (§1)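 HCT116 cells treated with test agents at the indicated concentrations for 8 h. Bmi-1, H2A-K119 ubiquitinated H2A (ub-H2A), total H2A and Ring1b detected by Western blot.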

HCT-116 [2] = experiment: Effect on total Ring1b protein expression in human HCT116 cells at 0.5 to 4 uM after 8 hrs by Western blot analysis; assay type: functional, cell-based; method in brief: as §1
HCT-116 [3] = experiment: Antiproliferative activity against human HCT116 cells after 72 hrs by SRB assay; assay type: functional, cell-based; settings: HCT-116, 72 h
HCT-116 [4] = experiment: Inhibition of Bmi1 protein expression in human HCT116 cells after 8 hrs by Western blot analysis; assay type: functional, cell-based
HT-29 = experiment: Antiproliferative activity against human HT-29 cells after 72 hrs by SRB assay; assay type: functional, cell-based; settings: HT-29, 72 h
HCT-8 = experiment: Antiproliferative activity against human HCT8 cells after 72 hrs by SRB assay; assay type: functional, cell-based; settings: HCT-8, 72 h
[5] = Antiproliferative activity against HAF after 72 hrs by SRB assay; set-up: species or system Homo sapiens
[6] = Selectivity index, ratio of IC50 for HAF to IC50 for human HCT116 cells; assay type: toxicity; settings: HAF cells versus HCT116 cells, read-out: Ratio IC50
[7] = Selectivity index, ratio of IC50 for HAF to IC50 for human HT-29 cells; assay type: toxicity; settings: HAF cells versus HT-29 cells, read-out: Ratio IC50
[8] = Selectivity index, ratio of IC50 for HAF to IC50 for human HCT8 cells; assay type: toxicity; settings: HAF cells versus HCT8 cells, read-out: Ratio IC50
[9] = molecular target: T1, Polycomb complex protein BMI-1 (Homo sapiens) (UniProt P35226); experiment: Inhibition of Bmi1 in human HCT116 cells assessed as reduction in H2A-K119Ub level after 8 hrs by Western blot analysis; assay type: cell-based; method in brief: as §1
T1 sequence (whole entry): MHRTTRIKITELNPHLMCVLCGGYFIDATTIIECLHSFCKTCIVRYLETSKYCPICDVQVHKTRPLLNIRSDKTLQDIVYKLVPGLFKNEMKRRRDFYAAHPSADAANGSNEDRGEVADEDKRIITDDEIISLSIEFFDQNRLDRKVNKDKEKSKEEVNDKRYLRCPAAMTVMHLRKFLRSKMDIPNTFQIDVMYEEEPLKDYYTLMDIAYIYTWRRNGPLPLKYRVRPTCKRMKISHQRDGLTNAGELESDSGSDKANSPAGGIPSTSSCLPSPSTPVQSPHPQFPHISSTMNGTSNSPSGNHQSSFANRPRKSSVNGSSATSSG

HCT-116 [10] = experiment: Antimigratory activity against human HCT116 cells after 24 hrs by crystal violet staining based transwell migration assay; assay type: functional, cell-based
Method in brief: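 HCT116 cells were tested for migration through a transwell chamber at 0.5 and 1 μM, compared against an untreated (0 μM) control. Significance was assessed versus that control.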

HCT-116 [11] = experiment: Antimigratory activity against human HCT116 cells at 0.5 uM after 24 hrs by crystal violet staining based transwell migration assay relative to control; assay type: functional
Method in brief: (§2)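 HCT116 cells in transwell chambers; migration compared with untreated control (0 μM).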

HCT-116 [12] = experiment: Antimigratory activity against human HCT116 cells at 1 uM after 24 hrs by crystal violet staining based transwell migration assay relative to control; assay type: functional; method in brief: as §2
HCT-116 [13] = experiment: Inhibition of colony formation in human HCT116 cells after 7 days by crystal violet staining based assay; assay type: functional, cell-based
Method in brief: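 HCT116 colony formation assay over a concentration series; read-out was colony number and size.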

HCT-116 [14] = experiment: Inhibition of cancer stem cell proliferation in human HCT116 cells assessed as decrease in CD133/CD44-positive cell population after 48 hrs by flow cytometry; assay type: functional, cell-based
Method in brief: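 HCT116 cells, which coexpress CD133 and CD44; the CD133+/CD44+ stem-like population was quantified by flow cytometry after treatment over a concentration series.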

HCT-116 [15] = experiment: Inhibition of cancer stem cell proliferation in human HCT116 cells assessed as CD133/CD44-positive cell population at 1 uM after 48 hrs by flow cytometry (reference value: 85.1 to 86.6%); assay type: functional; set-up: scale not given: the % may be the effect or the level left
HCT-116 [16] = experiment: Induction of apoptosis in human HCT116 cells at 1 uM after 48 hrs by Annexin V/propidium iodide staining based flow cytometry relative to control; assay type: functional
HCT-116 [17] = experiment: Induction of apoptosis in human HCT116 cells after 48 hrs by Annexin V/propidium iodide staining based flow cytometry; assay type: functional, cell-based
Method in brief: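 HCT116 cells treated for 48 h; apoptosis scored by flow cytometry as early and late apoptotic fractions, compared with untreated controls.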

HCT-116 [18] = experiment: Antitumor activity against human HCT116 cells xenografted in nude mouse assessed as tumor growth inhibition at 5 mg/kg/day, ip for 18 days; assay type: functional, organism-based
Method in brief: (§3)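 HCT116 subcutaneous xenografts in nude mice; mice randomized into groups of n = 6 and given vehicle (DMSO), test article or reference intraperitoneally daily for 18 days, then sacrificed. End points were excised tumor weight and volume, body weight, histology of heart, liver, spleen, lung and kidney, and immunohistochemistry of tumors for Ki67 and Bmi-1.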

Mus musculus [19] = experiment: Toxicity in nude mouse xenografted with human HCT116 cells assessed as change in body weight at 5 to 10 mg/kg/day, ip for 18 days; assay type: organism-based; settings: in vivo, 432 h; method in brief: as §3
Mus musculus [20] = experiment: Toxicity in nude mouse xenografted with human HCT116 cells assessed as abnormality in heart at 5 to 10 mg/kg/day, ip for 18 days by hematoxylin and eosin staining based microscopic analysis; assay type: organism-based; settings: in vivo, 432 h; method in brief: as §3
Mus musculus [21] = experiment: Toxicity in nude mouse xenografted with human HCT116 cells assessed as abnormality in liver at 5 to 10 mg/kg/day, ip for 18 days by hematoxylin and eosin staining based microscopic analysis; assay type: organism-based; settings: in vivo, 432 h; method in brief: as §3
Mus musculus [22] = experiment: Toxicity in nude mouse xenografted with human HCT116 cells assessed as abnormality in spleen at 5 to 10 mg/kg/day, ip for 18 days by hematoxylin and eosin staining based microscopic analysis; assay type: organism-based; settings: in vivo, 432 h; method in brief: as §3
Mus musculus [23] = experiment: Toxicity in nude mouse xenografted with human HCT116 cells assessed as abnormality in lung at 5 to 10 mg/kg/day, ip for 18 days by hematoxylin and eosin staining based microscopic analysis; assay type: organism-based; settings: in vivo, 432 h; method in brief: as §3
Mus musculus [24] = experiment: Toxicity in nude mouse xenografted with human HCT116 cells assessed as abnormality in kidney at 5 to 10 mg/kg/day, ip for 18 days by hematoxylin and eosin staining based microscopic analysis; assay type: organism-based; settings: in vivo, 432 h; method in brief: as §3
HCT-116 [25] = experiment: Antitumor activity against human HCT116 cells xenografted in nude mouse assessed as reduction in Ki67 expression in tumor at 5 to 10 mg/kg/day, ip for 18 days by IHC analysis; assay type: functional, organism-based; method in brief: as §3
Mus musculus [26] = experiment: Decrease in Bmi1 expression in tumors of nude mouse xenografted with human HCT116 cells at 5 to 10 mg/kg/day, ip for 18 days by IHC analysis; assay type: functional, organism-based; method in brief: as §3

COc1cc2c(cc1C(=O)Nc1ccccc1OC(F)(F)F)CC[C@H]1C(C)(C)C(=O)C(C#N)=C[C@]21C
Activity (HCT-116 [1]): inactive
Activity (HCT-116 [2]): inactive
IC50 (HCT-116 [3]): 250 nM
inhibition (HCT-116 [4]): Dose-dependent effect
IC50 (HCT-116 [4]; HCT-116, 8 h): 830 nM
IC50 (HT-29): 450 nM
IC50 (HCT-8): 360 nM
IC50 [5]: 3.28 µM
selectivity ratio [6]: 7.3 to 13.1
selectivity ratio [7]: 7.3 to 13.1
selectivity ratio [8]: 7.3 to 13.1
inhibition [9]: Dose-dependent effect
Activity (HCT-116 [10]): Dose-dependent effect
Activity (HCT-116 [11]): 30%
Activity (HCT-116 [12]): 70%
inhibition (HCT-116 [13]): Dose-dependent effect
inhibition (HCT-116 [14]): Dose-dependent effect
Activity (HCT-116 [15]): 56.1%
Activity (HCT-116 [16]): 20.29%
Activity (HCT-116 [17]): Dose-dependent effect
TGI (HCT-116 [18]): Active
Activity (Mus musculus [19]): Non-Toxic
Activity (Mus musculus [20]): Non-Toxic
Activity (Mus musculus [21]): Non-Toxic
Activity (Mus musculus [22]): Non-Toxic
Activity (Mus musculus [23]): Non-Toxic
Activity (Mus musculus [24]): Non-Toxic
Activity (HCT-116 [25]): Active
Activity (Mus musculus [26]): Active
